Assay outcomes from PubChem.
Hits are enriched below; roughly 2.9% of the tested compounds scored in any of these assays.
M18AAP inhibitor – PfM18AAP enzyme inhibition. recombinant PfM18AAP, H-Glu-NHMec fluorogenic cleavage. inhibition, % at 7.35 µM. 1.2% of 290,000 active;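 active = inhibition above the campaign mean inhibition over all tested compounds plus 3 SD, cut at about 28% in these data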;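 also: 0% = plate median of test compound wells and 100% = 2 mM ZnCl2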
Apaf1 inhib – inhibitors of human Apaf-1 apoptosome | reconstituted apoptosome caspase-3 activity, DEVD-Rh110 fluorescence | inhibition, % at 20 µM | 0.71% of 330,000 active | AID 489030; active = inhibition of at least 40% at 20 µM;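 also: plate controls were DMSO wells for no effect and DEVD-CHO caspase inhibitor wells for full effect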
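Material: reconstituted apoptosome with Apaf-1, cytochrome c, caspase-9, procaspase-3, dATP; medium: pH 7.5 Hepes buffer with CHAPS, BSA, DTT; also added: cytochrome c and DEVD-Rh110 substrate; timing: 30 min plus 50 min, RT; signal: Rh110 fluorescence intensity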
PfGluPho inh – PfG6PD (Plasmodium falciparum) enzyme inhibition; PfGluPho enzyme, NADPH resazurin-diaphorase fluorescence; inhibition, % at 20 µM; 0.78% of 350,000 active;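 active = inhibition reaching at least a set limit at 20 µM in the primary screen, cut at about 59% in these data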;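 also: 0% = DMSO wells with substrate and 100% = DMSO wells lacking glucose-6-phosphate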
EBNA-1 inhibitor – blocks EBNA-1 binding to DNA. EBNA-1 DNA binding, fluorescence polarization. inhibition, % at 14.8 µM. 0.34% of 300,000 active. AID 1950; in the data active = inhibition above about 28%
UBC13 polyUb – human UBC13 polyubiquitination inhibition; UBC13 polyubiquitin chain formation, TR-FRET; inhibition, % at 20 µM; 0.47% of 330,000 active; in the data active = inhibition above about 45%, passing the limit was not always enough; inconclusive = no clear call, values can overlap the other calls
ZTA DNA inh – counter-screen for EBNA-1 inhibitors: inhibitors of Epstein-Barr virus ZTA; inhibition, % at 11 µM; 0.15% of 320,000 active; ZTA-DNA binding, fluorescence polarization; P03206; in the data active = inhibition above about 33%
Target sequence (P03206 whole entry, looked up): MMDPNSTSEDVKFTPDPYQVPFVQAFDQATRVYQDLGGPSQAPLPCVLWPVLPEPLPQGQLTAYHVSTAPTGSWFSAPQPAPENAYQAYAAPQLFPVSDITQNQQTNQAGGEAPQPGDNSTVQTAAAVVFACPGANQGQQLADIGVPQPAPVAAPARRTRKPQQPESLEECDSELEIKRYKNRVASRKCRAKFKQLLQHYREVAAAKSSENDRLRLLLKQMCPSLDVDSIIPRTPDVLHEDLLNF
Casp3 counter – caspase-3 inhibition (UBC13 counter-screen); shares compounds with UBC13 polyUb; Recombinant caspase-3, Caspase-Glo 3/7 luminescence, 60 min; inhibition, % at 20 µM; 4% of 1,400 active; AID 488856;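 active = mean inhibition across replicates above about 26%, limit read from the data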;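 also: plate controls were DMSO with caspase-3 for no effect and DMSO wells lacking enzyme for full effect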
Target sequence (P42574 whole entry, looked up): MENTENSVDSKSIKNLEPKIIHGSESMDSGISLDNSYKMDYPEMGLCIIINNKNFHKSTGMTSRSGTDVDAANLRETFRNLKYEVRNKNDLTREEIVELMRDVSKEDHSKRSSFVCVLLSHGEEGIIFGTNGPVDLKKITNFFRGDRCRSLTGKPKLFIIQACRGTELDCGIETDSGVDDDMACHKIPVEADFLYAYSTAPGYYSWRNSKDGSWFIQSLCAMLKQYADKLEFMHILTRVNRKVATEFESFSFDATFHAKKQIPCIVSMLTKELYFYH
UBC13 conf – confirmation of human UBC13 polyubiquitin inhibitors. shares compounds with UBC13 polyUb. UBC13 polyubiquitination, TR-FRET, biochemical. inhibition, % at 10 µM. 68% of 1,400 active; in the data active = inhibition above about 45%; inconclusive = no clear call, values can overlap the other calls
* marks the source's active call; other numbers are inactive results; u = inconclusive; x = no result given.

SMILES	M18AAP inhibitor	Apaf1 inhib	PfGluPho inh	EBNA-1 inhibitor	UBC13 polyUb	ZTA DNA inh	Casp3 counter	UBC13 conf
CCc1cc(-c2n[nH]c(C)c2-c2nc3ccccc3s2)c(O)cc1OCC(=O)NN	-7	21	20	-12	30	-1	x	x
CCOC(=O)C1=C(COC(=O)c2cc(OC)c(OC)c(OC)c2)NC(=O)NC1C (stereo unspecified)	x	4	-6	0	62*	11	1	84*
CC(C)Oc1ccc(N2CC(C(=O)Nc3ccccc3C(=O)NC3CC3)CC2=O)cc1 (stereo unspecified)	x	5	-10	-9	-1	-20	x	x
Cc1ccc(C(=O)COC(=O)c2cccc([N+](=O)[O-])c2)s1	x	5	-1	x	2	-17	x	x
Cc1nc2ccccc2n1C1CCN(CC(=O)Nc2ccccc2Br)CC1	-6	2	-1	-9	58*	-4	-4	74*
CC1(C)Cc2c(sc(NC(=O)C(=O)NCC3CCCO3)c2C(N)=O)CO1 (stereo unspecified)	8	-12	-1	5	81*	-7	-1	106*
COC(=O)c1c(NC(=O)C(=O)N2CCCC2)sc2c1CC(C)(C)OC2	1	6	-5	0	48*	-15	-3	100*
COc1ccccc1NC(=O)COc1cccnc1[N+](=O)[O-]	x	-3	-1	x	46*	x	0	27
NCCCC[C@@H]1NC(=O)c2cc([N+](=O)[O-])cc(F)c2NCCCC[C@@H](C(N)=O)NC(=O)CNC1=O	-5	4	15	-2	85*	0	-4	77*
Cc1cc(NC(=O)COC(=O)COc2ccc(C(=O)c3ccccc3)cc2)no1	-1	-8	6	3	2	0	x	x
CC1CCN(C(=O)COC(=O)C23CC4CC(CC(O)(C4)C2)C3)CC1	x	-8	1	x	-1	20	x	x
Cc1cc(C)cc(NC(=S)Nc2cccc3ccccc23)c1	4	32	32	-3	0	3	x	x
Oc1ccc(C[C@@H]2CNCCN2CCc2cccc(F)c2)cc1	x	-2	9	6	4	-2	x	x
CCc1ccc2nc(N(CCCN(C)C)C(=O)c3ccc(S(=O)(=O)N4CCCC4)cc3)sc2c1	5	5	2	1	44	0	x	x
COc1cc(/C=N/NC(=O)c2sc(N)c(C#N)c2C)ccc1O	-10	-3	15	-10	51*	-11	-2	56*
Cc1nc(-c2coc3c(CN(C)C)c(O)ccc3c2=O)cs1	-18	0	-6	6	4	2	x	x
CN(CCO)c1cnccn1	-3	3	-1	-2	-9	-6	x	x
CCOc1ccc2[nH]cc(C(=O)N3CCN(C4CCCCC4)CC3)c(=O)c2c1	7	-19	8	-6	5	-1	x	x
COCC(=O)N(C)C[C@H]1Oc2ncc(Br)cc2C(=O)N([C@@H](C)CO)C[C@H]1C	x	x	7	x	x	x	x	x
CC(=O)Nc1cccc(NC(=O)C2CC(=O)N(CCc3ccc(F)cc3)C2)c1 (stereo unspecified)	1	3	-15	5	1	12	x	x
Cn1nc(N)c2c(-c3ccc(Cl)cc3)c(C#N)c(N)nc21	4	3	-11	7	72*	-18	1	73*
CCc1nc2ccccc2c(C(=O)OCCN2C(=O)c3ccccc3C2=O)c1C	1	17	-14	6	52*	-1	-3	70*
COc1ccc(OC)c(/C(C)=N/Nc2ccc(C(=O)O)cc2)c1	27	9	-8	4	-3	-15	x	x
CCC1(C)NC(=O)N(CC(=O)N2CCC(Cc3ccccc3)CC2)C1=O (stereo unspecified)	x	58*	-10	x	64*	4	2	35
O=C(NN1C(=O)c2cc(Br)ccc2NC1c1cc(Br)cc(Br)c1O)c1ccncc1 (stereo unspecified)	21	1	-29	-8	-5	4	x	x
SMILES	M18AAP inhibitor	Apaf1 inhib	PfGluPho inh	EBNA-1 inhibitor	UBC13 polyUb	ZTA DNA inh	Casp3 counter	UBC13 conf
CC[C@H]1CN2CCc3cc(OC)c(OC)cc3C2C[C@@H]1C[C@H]1NCCc2cc(OC)c(OC)cc21 (stereo partly specified)	x	-10	-7	-2	53*	2	3	10
COC(=O)C1=C(CS(=O)(=O)c2ccccc2)NC(=O)NC1c1ccc(O)cc1 (stereo unspecified)	1	3	-3	1	-1	1	x	x
O=C(Nc1cccc(S(=O)(=O)N2CCCCC2)c1)C1CCCN1S(=O)(=O)c1ccccc1F (stereo unspecified)	x	-4	4	x	2	21	x	x
Cn1c(SCC(=O)NCC2CCCO2)ncc(C(=O)Nc2ccc(F)cc2)c1=O (stereo unspecified)	x	0	6	17	59*	7	96*	60*
O=C(CCn1cnnn1)Nc1ccc(F)cc1	-3	-10	-8	-13	-19	-10	x	x
COc1cccc2c(SCC(=O)N/N=C/c3ccc(O)cc3O)cc(C)nc12	15	-4	-29	x	35	x	x	x
CC[C@H](C)[C@@H]1NC(=O)c2cc([N+](=O)[O-])cc(F)c2NCCCC[C@@H](C(N)=O)NC(=O)[C@H](CCCCN)NC1=O	1	-5	-10	6	78*	-6	-1	62*
CCC(=O)NC(=S)NNC(=O)c1ccc([N+](=O)[O-])cc1	9	-3	10	1	68*	-23	4	87*
Cc1ccc(NC2CCCN(C(=O)c3ccc(-n4ccnc4)cc3)C2)cc1C (stereo unspecified)	10	7	5	-5	0	-7	x	x
COc1cc(/C=C2/NC(=O)NC2=O)ccc1OCC(=O)Nc1ccc(F)cc1	2	-3	-19	-8	-5	-14	x	x
CCOC(=O)N1CCN(C(=O)c2cc3c(=O)n4ccccc4nc3s2)CC1	0	3	22	2	12	-23	x	x
CCOC(=O)N1CCc2c(sc(NC(=O)CN(CC)CC)c2C#N)C1	-5	-14	-11	10	78*	2	-2	95*
Cn1c(SCC(=O)NCC2CCCO2)ncc(C(=O)Nc2ccc(Cl)cc2)c1=O (stereo unspecified)	x	13	17	-16	58*	-6	98*	69*
CCc1nc2ccccc2c(C(=O)OCc2nc3ccccc3c(=O)[nH]2)c1C	x	5	-12	x	62*	x	1	58*
O=C(Nc1ccc(Oc2cccnc2)cc1)c1ccc([N+](=O)[O-])cc1	-5	5	13	4	-1	-2	x	x
COc1ccc2nc(SCc3nc(N)nc(Nc4ccccc4)n3)[nH]c2c1	-9	-4	-4	1	46*	6	-3	38
COc1ccc2o/c(=N\O)c(C(=O)Nc3ccccc3OC)cc2c1	7	-5	-2	-16	-14	5	x	x
O=C(C=Cc1ccco1)c1ccco1	x	x	31	x	x	x	x	x
